Measured values collected from several papers.
Each line is one published result; the experiments were not run side by side.
CHRNA7: Neuronal acetylcholine receptor subunit alpha-7 (CHRNA7, Homo sapiens, UniProt P36544)
HRH3: Histamine H3 receptor (HRH3, Homo sapiens, UniProt Q9Y5N1)
CNR2: Cannabinoid receptor 2 (CNR2, Homo sapiens, UniProt P34972)
Ntsr1: Neurotensin receptor type 1 (Ntsr1, Rattus norvegicus, UniProt P20789)

COc1ccc2c3c([nH]c2c1)CCN(C)CC3  IC50 (CHRNA7; ion current, antagonist, two-electrode voltage clamp; oocytes): 10.3 µM
CNC(=O)c1ccc(-c2cnn3ccc(C(=O)N(C)c4ccc(Cl)c(C(=O)OC)c4)cc23)cc1  IC50 (HRH3; cell-free assay): > 30 µM
CCC(CC)(NC(=O)c1ccc(N2CC(OC)C2)c(OC[C@H]2C[C@@H]2CO)n1)C(=O)NCCOCCOCCNC(=O)c1ccc2c(c1)C1(OC2=O)c2ccc(N(C)C)cc2[Si](C)(C)c2cc(N(C)C)ccc21  Ki (CNR2; ligand displacement, radioligand; cell membranes): 1.62 µM
CC(C)C[C@@H]1NC(=O)[C@H](C(C)(C)C)NC(=O)[C@H](Cc2ccc(O)cc2)NC(=O)[C@@H]2CCCN2C(=O)[C@H](CCCCN)NC(=O)[C@H](CCCNC(=N)N)NC1=O  Ki (Ntsr1; ligand displacement): > 100 µM
CCC(CC)(NC(=O)c1ccc(C2CC2)c(Cc2ccc(F)cc2)n1)C(=O)NCCOCCOCCNC(=O)c1ccc2c(c1)C(=O)OC21c2ccc(N)c(S(=O)(=O)O)c2Oc2c1ccc(N)c2S(=O)(=O)O  Ki (CNR2; ligand displacement, radioligand; cell membranes): 0.141 µM
CC(C)(C)OC(=O)N1CCN(C(=O)n2cc(-c3ccc(OC(F)(F)F)cc3)nn2)C(Cc2ccccc2)C1 (stereo not drawn)  IC50 (Monoacylglycerol lipase ABHD6 (Abhd6, Mus musculus, UniProt Q8R2Y0); enzyme activity, inhibitor): 0.0081 µM
COC(=O)c1cc(N(C)C(=O)c2ccn3ncc(-c4ccc(C(=O)O)cc4)c3c2)ccc1Cl  IC50 (HRH3; cell-free assay): > 30 µM
COc1ccc2[nH]c3c(c2c1)CCN(C)CC3  IC50 (CHRNA7; ion current, antagonist, two-electrode voltage clamp; oocytes): 11.2 µM
C=C1CC[C@H]2O[C@]2(C)CC[C@@H]2[C@@H]1CC2(C)C  Ki (CNR2; ligand displacement, radioligand; cell membranes): > 10 µM
CC[C@H](C)[C@H](NC(C)=O)C(=O)N[C@@H](CCC(=O)O)C(=O)N[C@H](C(=O)N[C@H](C=O)CC(=O)O)[C@@H](C)O  IC50 (Caspase-2 (Homo sapiens, UniProt P42575); enzyme activity, inhibitor): 0.0733 µM
CCCCCc1cc(O)c2c(c1)OC(C)(CCC=C(C)C)C=C2 (stereo not drawn)  Ki (CNR2; ligand displacement, radioligand; cell membranes): 1.74 µM
CC(C)C[C@H](NC(=O)[C@@H](N)C(C)(C)C)C(=O)N[C@@H](CCCNC(=N)N)C(=O)N[C@@H](CCCCN)C(=O)N1CCC[C@H]1C(=O)N[C@@H](Cc1ccc(O)cc1)C(=O)O  Ki (Ntsr1; ligand displacement, flow cytometry): > 100 µM
